Results taken from ChEMBL document CHEMBL3817728, “Synthesis, Evaluation, and Mechanism Study of Novel Indole-Chalcone Derivatives Exerting Effective Antitumor Activity Through Microtubule Destabilization in Vitro and in Vivo” (J Med Chem, 2016).
pIC50: −log10 of the molar value. Active and inactive are the calls of the source. The calls are words filed in the database; no cut-off is given here.

How the values were obtained:
A549 [1] = test: Induction of apoptosis in human A549 cells assessed as early apoptotic cells at 10 nM after 24 hrs by annexin V-FITC/propidium iodide staining-based flow cytometric method (reference value: 1.07%); type: functional
A549 [2] = test: Induction of apoptosis in human A549 cells assessed as viable cells at 3 nM after 24 hrs by annexin V-FITC/propidium iodide staining-based flow cytometric method (reference value: 98.9%); type: functional; conditions: A549, 24 h, read-out: Activity
Outline: (§1)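 A549 cells exposed 24 h or 48 h at indicated concentrations, then trypsinized, harvested and stained with Annexin V-FITC and PI; flow cytometry quadrants scored as necrotic (upper left), late apoptotic (upper right), live (bottom left) and early apoptotic (bottom right). Five independent experiments, representative shown.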

A549 [3] = test: Induction of apoptosis in human A549 cells assessed as viable cells at 1 nM after 48 hrs by annexin V-FITC/propidium iodide staining-based flow cytometric method (reference value: 98.1%); type: functional; conditions: A549, 48 h, read-out: Activity; outline: as §1
A549 [4] = test: Resistance index, ratio of IC50 for human A549/CDDP cells to IC50 for human A549 cells; type: functional
Mus musculus = test: Toxicity in BALB/c nude mouse xenografted with human A549 cells assessed as loss of body weight at 30 mg/kg, ip administered every other day for 1 month measured every other day post dose relative to vehicle-treated control; type: organism-based; conditions: in vivo
A549 [5] = test: Disruption of microtubule network in human A549 cells assessed as multipolarization of spindle at 10 nM after 24 hrs by Hoechst 33342 staining-based laser scanning confocal microscopic analysis; type: cell-based
Outline: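 A549 cells plated in confocal dishes and incubated with compound for 24 h. Cells were then fixed and stained, and microtubule and spindle organization was imaged by laser confocal microscopy. Experiments done five times; representative results shown.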

[6] = Selectivity ratio of IC50 for HLF to IC50 for human A549 cells; type: ADME, cell-based; conditions: HLF versus A549 cells, read-out: Ratio IC50
Outline: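 Selectivity ratio = IC50 in normal cells / IC50 in A549; IC50 values mean ± SE from dose-response curves of at least three independent experiments. HUVECs kept quiescent in endothelial cell medium with 0.5% fetal calf serum, no growth factor.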

[7] = Cytotoxicity against human MCF7/DX cells assessed as growth inhibition after 48 hrs by MTT assay; type: functional, cell-based
Outline: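 Drug-resistant lines were tested by a 48 h MTT viability assay. IC50 was derived from dose-response curves and reported as mean ± SE of at least three independent experiments.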

A549 [8] = test: Induction of apoptosis in human A549 cells assessed as necrotic cells at 10 nM after 24 hrs by annexin V-FITC/propidium iodide staining-based flow cytometric method (reference value: 0.03%); type: functional
A549 [9] = test: Induction of apoptosis in human A549 cells assessed as early apoptotic cells at 1 nM after 24 hrs by annexin V-FITC/propidium iodide staining-based flow cytometric method (reference value: 1.07%); type: functional
[10] = Metabolic stability in Sprague-Dawley rat liver microsomes assessed as compound remaining at 90 mins in presence of NADPH regenerating system by HPLC method; type: ADME; conditions: read-out: Stability
Outline: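 Test compound incubated with rat liver microsomes at 37 ℃ in buffer containing an NADPH regenerating system for the stated time. Remaining parent compound was quantified by HPLC.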

[11] = Cytotoxicity against human MCF10A cells assessed as growth inhibition after 48 hrs by MTT assay; type: cell-based; conditions: MCF-10A
Outline: (§2)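 Non-tumorigenic cells given 48 h compound exposure, and viability read by MTT. IC50 is mean ± SE from dose-response curves of at least three independent experiments. HUVECs were kept quiescent in endothelial cell medium with 0.5% fetal calf serum and no growth factor.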

A549 [12] = test: Cell cycle arrest in human A549 cells assessed as accumulation at sub-G1 phase at 3 to 10 nM after 24 to 72 hrs by propidium iodide staining-based flow cytometric analysis; type: functional
Outline: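 A549 cells exposed to compound for 24, 48 or 72 h, then trypsinized and harvested. DNA stained with propidium iodide and analyzed by flow cytometry. Percentage of cells in each cell-cycle phase was quantified from the DNA histograms, with sub-G1 taken as the hypodiploid peak. Performed at least three times; representative experiments shown.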

A549 [13] = test: Induction of apoptosis in human A549 cells assessed as viable cells at 3 nM after 48 hrs by annexin V-FITC/propidium iodide staining-based flow cytometric method (reference value: 98.1%); type: functional; conditions: A549, 48 h, read-out: Activity; outline: as §1
A2780 = test: Resistance index, ratio of IC50 for human A2780/TAX cells to IC50 for human A2780 cells; type: functional
A549 [14] = test: Disruption of mitochondrial membrane potential in human A549 cells assessed as green fluorescence intensity at 3 nM after 24 hrs by JC1 staining-based flow cytometric method (reference value: 0.02%); type: functional
HeLa = test: Cytotoxicity against human HeLa cells assessed as cell viability after 48 hrs by MTT assay; type: functional, cell-based
Outline: (§3)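 Cancer cell lines treated with compound for 48 h, and viability read by MTT assay. IC50 given as mean ± SD from at least three independent experiments.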

[15] = Metabolic stability in Sprague-Dawley rat liver microsomes assessed as compound remaining at 120 mins in presence of NADPH regenerating system by HPLC method; type: ADME; conditions: read-out: Stability
Outline: (§4)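 Rat liver microsomes incubated with compound at 37 ℃ for indicated times in buffer containing NADPH regenerating system; residual parent determined by HPLC.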

HCT-8 = test: Resistance index, ratio of IC50 for human HCT8/VCT cells to IC50 for human HCT8 cells; type: functional
[16] = Cytotoxicity against HLF assessed as growth inhibition after 48 hrs by MTT assay; conditions: Homo sapiens; outline: as §2
A549 [17] = test: Disruption of mitochondrial membrane potential in human A549 cells assessed as red fluorescence intensity at 3 nM after 24 hrs by JC1 staining-based flow cytometric method (reference value: 99.2%); type: functional
A549 [18] = test: Cytotoxicity against human A549 cells assessed as cell viability after 48 hrs by MTT assay; type: functional, cell-based; conditions: A549, 48 h; outline: as §3
[19] = Metabolic stability in Sprague-Dawley rat liver microsomes assessed as compound remaining at 150 mins in presence of NADPH regenerating system by HPLC method; type: ADME; conditions: read-out: Stability; outline: as §4
[20] = Cytotoxicity against human HCT8 cells assessed as cell viability after 48 hrs by MTT assay; type: functional, cell-based; conditions: HCT-8, 48 h; outline: as §3
HUVEC = test: Cytotoxicity against quiescent HUVEC assessed as growth inhibition after 48 hrs in presence of 0.5% fetal calf serum and absence of growth factor by MTT assay; type: cell-based; conditions: Homo sapiens; outline: as §2
A549 [21] = test: Induction of apoptosis in human A549 cells assessed as early apoptotic cells at 10 nM after 48 hrs by annexin V-FITC/propidium iodide staining-based flow cytometric method (reference value: 1.95%); type: functional
A549 [22] = test: Disruption of mitochondrial membrane potential in human A549 cells assessed as red fluorescence intensity at 1 nM after 24 hrs by JC1 staining-based flow cytometric method (reference value: 99.2%); type: functional
MCF7 = test: Resistance index, ratio of IC50 for human MCF7/DX cells to IC50 for human MCF7 cells; type: functional
Tubulin (Sus scrofa) = Tubulin (Sus scrofa) (UniProt P02554+P02550); test: Inhibition of [3H]-colchicine binding to porcine brain tubulin at 5 uM relative to control
Tubulin (Sus scrofa), sequence (P02550 whole entry, looked up): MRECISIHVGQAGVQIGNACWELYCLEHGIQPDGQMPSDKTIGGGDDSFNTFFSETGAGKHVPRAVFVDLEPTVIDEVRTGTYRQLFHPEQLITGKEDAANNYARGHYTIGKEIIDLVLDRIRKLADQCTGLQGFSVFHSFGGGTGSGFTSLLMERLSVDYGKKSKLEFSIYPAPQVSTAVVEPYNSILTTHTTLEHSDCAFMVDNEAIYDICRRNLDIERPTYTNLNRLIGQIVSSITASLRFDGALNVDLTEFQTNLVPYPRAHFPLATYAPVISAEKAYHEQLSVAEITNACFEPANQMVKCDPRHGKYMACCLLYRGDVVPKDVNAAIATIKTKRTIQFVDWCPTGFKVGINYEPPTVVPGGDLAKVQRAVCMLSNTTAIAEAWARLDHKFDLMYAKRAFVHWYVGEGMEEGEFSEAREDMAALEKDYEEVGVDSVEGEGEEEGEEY
Tubulin (Sus scrofa), sequence (P02554 whole entry, looked up): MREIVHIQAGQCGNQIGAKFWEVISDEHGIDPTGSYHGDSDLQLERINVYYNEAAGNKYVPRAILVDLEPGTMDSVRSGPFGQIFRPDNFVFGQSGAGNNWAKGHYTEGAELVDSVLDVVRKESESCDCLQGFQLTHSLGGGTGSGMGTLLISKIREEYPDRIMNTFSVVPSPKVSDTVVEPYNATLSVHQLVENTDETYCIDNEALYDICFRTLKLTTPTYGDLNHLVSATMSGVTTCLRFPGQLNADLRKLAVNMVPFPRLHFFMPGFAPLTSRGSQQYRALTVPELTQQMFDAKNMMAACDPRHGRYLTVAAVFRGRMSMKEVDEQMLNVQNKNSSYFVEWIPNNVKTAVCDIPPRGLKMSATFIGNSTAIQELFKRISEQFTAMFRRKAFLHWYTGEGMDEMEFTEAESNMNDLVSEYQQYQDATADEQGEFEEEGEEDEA
Outline: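 Competition with [3H]colchicine at 5 μM; test agents at 5 or 1 μM. Mean ± SD of at least three independent experiments.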

- remaining at 1.5 h [10]: 73.7%
- remaining at 2 h [15]: 66.3%
- remaining at 2.5 h [19]: 54.1%
- inhibition (Tubulin (Sus scrofa)): 96%
SMILES: COc1ccc2c(/C=C(\C)C(=O)c3cc(OC)c(OC)c(OC)c3)c[nH]c2c1
- Activity (A549 [1]): 25.27%
- viability at 0.003 µM (A549 [2]): 69.7%
- viability at 0.001 µM (A549 [3]): 66.8%
- Ratio IC50 (A549 [4]): 1.33
- Activity (Mus musculus): Non-toxic
- Activity (A549 [5]): Active
- selectivity ratio [6]: 1890
- pIC50 [7]: 8.05
- Activity (A549 [8]): 2.94%
- Activity (A549 [9]): 12.8%
- pIC50 [11]: 5.57
- Activity (A549 [12]): Active
- viability at 0.003 µM (A549 [13]): 33.9%
- Ratio IC50 (A2780): 12.4
- Activity (A549 [14]): 43.8%
- pIC50 (HeLa): 8.15
- Ratio IC50 (HCT-8): 0.42
- pIC50 [16]: 5.25
- Activity (A549 [17]): 53.9%
- pIC50 (A549 [18]): 8.52
- pIC50 [20]: 8.22
- pIC50 (HUVEC): 6.79
- Activity (A549 [21]): 8.41%
- Activity (A549 [22]): 97.2%
- Ratio IC50 (MCF7): 1.5
